The source made the active and inactive calls.
Columns and labels:
Hepatitis B virus [1] = test: Antiviral activity against HBV infected in human assessed as reduction in serum viral DNA level at 10 to 30 mg per day after 48 weeks; assay type: functional
PBMC [2] = test: Increase in HBV-specific IFN-gamma production in HBcAg-stimulated human PBMC assessed as INFgamma production index at 10 to 30 mg per day after 48 weeks by […]; assay type: functional
Procedure, shortened: (§1)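 PBMC at 3 × 10⁶/ml in RPMI with 10% human AB serum, cultured in quadruplicate for 6 days with or without rHBcAg (1 μg/ml). IFN-γ in cell-free supernatants (kept at −20°C) was measured by ELISA. Index = mean pg/ml IFN-γ of the four HBcAg-stimulated replicates divided by that of medium-only cultures, calculated at each protocol time point.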

Homo sapiens [3] = species: Homo sapiens; test: Serum IL10 level in human at baseline at 10 to 30 mg per day by cytometric bead array
PBMC [4] = test: Increase in HBV-specific Fas ligand level in HBcAg-stimulated human PBMC at 10 to 30 mg per day by ELISA; assay type: functional, cell-based
PBMC [5] = test: Increase in HBV-specific IL2 level in HBcAg-stimulated human PBMC at 10 to 30 mg per day by ELISA; assay type: functional, cell-based
PBMC [6] = test: Increase in HBV-specific IL5 level in HBcAg-stimulated human PBMC at 10 to 30 mg per day by ELISA; assay type: functional, cell-based
Homo sapiens [7] = species: Homo sapiens; test: Increase in HBV-specific IFN-gamma-producing CD4+ cell proliferation in patients with […] chronic hepatitis B assessed as [3H]thymidine incorporation by beta counting relative to baseline; assay type: functional
Procedure, shortened: (§2)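 Freshly isolated patient PBMC (density gradient) at 2 × 10⁶/ml in RPMI with 10% human AB serum. rHBcAg (1 μg/ml) was added to quadruplicate wells, with tetanus toxoid (0.5 μg/ml) and phytohemagglutinin (1 μg/ml) as controls. After 6 days, 0.5 μCi/well [³H]thymidine pulse and beta counting. Stimulation index = mean cpm antigen/medium. The positive cutoff was mean + 3 SD of 15–20 controls per center.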

Homo sapiens [8] = species: Homo sapiens; test: Increase in HBV-specific IFN-gamma-producing CD4+ cell proliferation in patients with […] chronic hepatitis B assessed as [3H]thymidine incorporation after 40 weeks by beta counting relative to baseline; assay type: functional, organism-based; procedure, shortened: as §2
PBMC [9] = test: Increase in HBV-specific IL8 in HBcAg-stimulated human PBMC at 10 to 30 mg per day by ELISA; assay type: functional, cell-based
PBMC [10] = test: Increase in HBV-specific IFN-gamma production in HBcAg-stimulated human PBMC assessed as INFgamma production index at 10 to 30 mg per day after 24 weeks by […]; assay type: functional; procedure, shortened: as §1
PBMC [11] = test: Increase in HBV-specific IFN-gamma production in HBcAg-stimulated human PBMC assessed as INFgamma production index at 10 to 30 mg per day after 4 weeks […]; assay type: functional; procedure, shortened: as §1
Hepatitis B virus [12] = test: Antiviral activity against HBV infected patients assessed as ALT level at 10 to 30 mg per day after 48 weeks […]; assay type: functional
PBMC [13] = test: Increase in HBV-specific IL12p70 level in HBcAg-stimulated human PBMC at 10 to 30 mg per day by ELISA; assay type: functional, cell-based
PBMC [14] = test: Increase in HBV-specific IFN-gamma production in HBcAg-stimulated human PBMC assessed as INFgamma production index at 10 to 30 mg per day after 40 weeks by […]; assay type: functional; procedure, shortened: as §1
PBMC [15] = test: Increase in HBV-specific IP10 in HBcAg-stimulated human PBMC at 10 to 30 mg per day by ELISA; assay type: functional, cell-based
Homo sapiens [16] = species: Homo sapiens; test: Increase in HBV-specific IFN-gamma-producing CD4+ cell proliferation in patients with […] chronic hepatitis B assessed as [3H]thymidine incorporation after 16 weeks by beta counting relative to baseline; assay type: functional, organism-based; procedure, shortened: as §2
PBMC [17] = test: Increase in HBV-specific IFN-gamma production in HBcAg-stimulated human PBMC assessed as INFgamma production index at 10 to 30 mg per day after 8 weeks by […]; assay type: functional; procedure, shortened: as §1
Homo sapiens [18] = species: Homo sapiens; test: Increase in HBV-specific IFN-gamma-producing CD4+ cell proliferation in patients with […] chronic hepatitis B assessed as [3H]thymidine incorporation after 48 weeks by beta counting relative to baseline; assay type: functional, organism-based; procedure, shortened: as §2
PBMC [19] = test: Increase in HBV-specific IFN-gamma production in HBcAg-stimulated human PBMC assessed as INFgamma production index at 10 to 30 mg per day after 16 weeks […]; assay type: functional; procedure, shortened: as §1

CC(C)(C)C(=O)OCOP(=O)(COCCn1cnc2c(N)ncnc21)OCOC(=O)C(C)(C)C [ADEFOVIR DIPIVOXIL] was tested, and the Activity (Hepatitis B virus [1]) was -5.3 log10CFU/ml, the Activity (PBMC [2]) was 18 and the Activity (Homo sapiens [3]) was 32 pg/mL. The Activity (PBMC [4]) was “inactive”, the Activity (PBMC [5]) was “inactive” and the Activity (PBMC [6]) was “inactive”. The Activity (Homo sapiens [7]) was 15%, the Activity (Homo sapiens [8]) was “Active” and the Activity (PBMC [9]) was “Active”. The Activity (PBMC [10]) was 26.3, the Activity (PBMC [11]) was 58.9 and the Activity (Hepatitis B virus [12]) was 35 IU/ml. For the same compound, the Activity (PBMC [13]) was “inactive”, the Activity (PBMC [14]) was 61.5 and the Activity (PBMC [15]) was “Active”. For the same compound, the Activity (Homo sapiens [16]) was “Active”, the Activity (PBMC [17]) was 184.3 and the Activity (Homo sapiens [18]) was “Active”. It also gave an Activity (PBMC [19]) of 63.9.

Source: ChEMBL document CHEMBL1152466, “Hepatitis B virus e antigen loss during adefovir dipivoxil therapy is associated with enhanced virus-specific CD4+ T-cell reactivity” (2008)
